Experiments:
Jurkat [1] = assay: Cytotoxicity against human Jurkat cells assessed as cell viability at 1 uM after 44 hrs by MTT assay relative to control; format: functional; details: read-out: Activity
U-937 [2] = assay: Cytotoxicity against human U937 cells assessed as cell viability at 1.6 x 10^-5 M after 44 hrs by MTT assay relative to control; format: functional; details: U-937, 44 h, read-out: Activity
Jurkat [3] = assay: Cytotoxicity against human Jurkat cells assessed as cell viability at 10 uM after 44 hrs by MTT assay relative to control; format: functional; details: read-out: Activity
U-937 [4] = assay: Cytotoxicity against human U937 cells assessed as cell viability at 6.4 x 10^-5 M after 44 hrs by MTT assay relative to control; format: functional; details: U-937, 44 h, read-out: Activity
U-937 [5] = assay: Cytotoxicity against human U937 cells assessed as cell viability at 8 x 10^-6 M after 44 hrs by MTT assay relative to control; format: functional; details: U-937, 44 h, read-out: Activity
U-937 [6] = assay: Cytotoxicity against human U937 cells assessed as cell viability at 4 x 10^-6 M after 44 hrs by MTT assay relative to control; format: functional; details: U-937, 44 h, read-out: Activity
U-937 [7] = assay: Cytotoxicity against human U937 cells assessed as cell viability at 3.2 x 10^-5 M after 44 hrs by MTT assay relative to control; format: functional; details: U-937, 44 h, read-out: Activity
U-937 [8] = assay: Cytotoxicity against human U937 cells assessed as cell viability at 2 x 10^-6 M after 44 hrs by MTT assay relative to control; format: functional; details: U-937, 44 h, read-out: Activity
U-937 [9] = assay: Cytotoxicity against human U937 cells assessed as decrease in cell viability after 44 hrs by MTT assay; format: functional, cell-based; details: u-937
[10] = target: T1, Histone deacetylase (Homo sapiens) (UniProt Q13547+O15379+Q9UBN7+Q92769+Q9UQL6+Q8WUI4+Q9BY41+Q96DB2+P56524+Q9UKV0+Q969S8); assay: Inhibition of HDAC in human HeLa-S3 cell lysates assessed as residual activity at 1 x 10^-5 M preincubated for 15 mins followed by HDAC-Glo substrate addition measured after 35 mins by […] relative to control; format: protein assay
In short: (§1)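 Lysate (1 μg total protein) in HDAC-Glo buffer was preincubated with inhibitor in DMSO for 15 min at room temperature. HDAC-Glo substrate/developer reagent was added and luminescence read after 35 min. Concentrations are final. Signal corrected for a no-lysate blank; % of DMSO control.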

[11] = target: T1, Histone deacetylase (Homo sapiens); assay: Inhibition of HDAC in human HeLa-S3 cell lysates assessed as residual activity at 1.25 x 10^-6 M preincubated for 15 mins followed by HDAC-Glo substrate addition measured after 35 mins by […] relative to control; format: protein assay; in short: as §1
[12] = target: T1, Histone deacetylase (Homo sapiens); assay: Inhibition of HDAC in human HeLa-S3 cell lysates assessed as residual activity at 2.5 x 10^-6 M preincubated for 15 mins followed by HDAC-Glo substrate addition measured after 35 mins by […] relative to control; format: protein assay; in short: as §1
[13] = target: T2, Protein deacetylase HDAC6 (Homo sapiens) (UniProt Q9UBN7); assay: Inhibition of HDAC6 in human HeLa-S3 cell lysates assessed as remaining activity at […] preincubated for 15 mins followed by HDAC-Glo substrate addition measured after 30 to 40 mins by […] relative to control
T2 sequence (whole entry): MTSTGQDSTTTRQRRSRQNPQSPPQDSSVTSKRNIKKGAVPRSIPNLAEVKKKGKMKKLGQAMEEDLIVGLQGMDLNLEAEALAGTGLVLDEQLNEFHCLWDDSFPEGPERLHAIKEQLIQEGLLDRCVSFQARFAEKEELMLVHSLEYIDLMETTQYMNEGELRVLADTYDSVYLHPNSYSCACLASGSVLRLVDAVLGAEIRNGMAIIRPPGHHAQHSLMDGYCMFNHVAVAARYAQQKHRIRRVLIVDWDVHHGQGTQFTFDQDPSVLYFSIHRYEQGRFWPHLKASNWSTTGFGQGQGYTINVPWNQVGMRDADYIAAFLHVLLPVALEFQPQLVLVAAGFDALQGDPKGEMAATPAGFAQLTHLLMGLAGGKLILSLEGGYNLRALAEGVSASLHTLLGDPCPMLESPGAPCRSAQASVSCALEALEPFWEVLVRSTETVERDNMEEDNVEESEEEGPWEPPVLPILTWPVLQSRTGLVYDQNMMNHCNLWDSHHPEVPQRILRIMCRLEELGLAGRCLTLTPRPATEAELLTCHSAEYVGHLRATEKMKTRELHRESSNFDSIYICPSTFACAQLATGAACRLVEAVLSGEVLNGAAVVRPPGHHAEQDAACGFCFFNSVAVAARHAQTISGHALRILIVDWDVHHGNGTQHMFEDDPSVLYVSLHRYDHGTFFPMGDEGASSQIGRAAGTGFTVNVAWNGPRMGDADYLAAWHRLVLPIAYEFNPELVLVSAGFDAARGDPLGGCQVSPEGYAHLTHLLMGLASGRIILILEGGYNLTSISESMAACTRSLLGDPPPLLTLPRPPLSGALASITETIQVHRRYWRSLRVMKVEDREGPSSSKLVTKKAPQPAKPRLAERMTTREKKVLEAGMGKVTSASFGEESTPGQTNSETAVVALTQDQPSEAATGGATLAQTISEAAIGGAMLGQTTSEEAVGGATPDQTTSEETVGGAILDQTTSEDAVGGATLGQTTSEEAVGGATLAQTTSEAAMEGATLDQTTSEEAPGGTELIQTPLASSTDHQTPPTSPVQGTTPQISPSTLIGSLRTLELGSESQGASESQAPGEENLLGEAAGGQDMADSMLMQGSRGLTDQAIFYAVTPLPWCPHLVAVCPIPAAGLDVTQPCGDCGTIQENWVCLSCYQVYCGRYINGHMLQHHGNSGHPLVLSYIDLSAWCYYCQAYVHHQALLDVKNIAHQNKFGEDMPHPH

[14] = target: Histone deacetylase 1 (Homo sapiens) (UniProt Q13547); assay: Inhibition of HDAC1 in human HeLa-S3 cell lysates assessed as remaining activity at […] preincubated for 15 mins followed by HDAC-Glo substrate addition measured after 30 to 40 mins by […] relative to control
[15] = target: T1, Histone deacetylase (Homo sapiens); assay: Inhibition of HDAC in human HeLa-S3 cell lysates assessed as residual activity at 5 x 10^-6 M preincubated for 15 mins followed by HDAC-Glo substrate addition measured after 35 mins by fluorimetric method relative to control; format: protein assay; in short: as §1
Histone deacetylase = assay: Inhibition of HDAC in human HeLa-S3 cell lysates preincubated for 15 mins followed by HDAC-Glo substrate addition measured after 35 mins by fluorimetric method; format: protein assay
[16] = target: Histone deacetylase 2 (Homo sapiens) (UniProt Q92769); assay: Inhibition of HDAC2 in human HeLa-S3 cell lysates assessed as remaining activity at […] preincubated for 15 mins followed by HDAC-Glo substrate addition measured after 30 to 40 mins by […] relative to control
[17] = target: T1, Histone deacetylase (Homo sapiens); assay: Inhibition of HDAC in human HeLa-S3 cell lysates assessed as residual activity at 6.25 x 10^-6 M preincubated for 15 mins followed by HDAC-Glo substrate addition measured after 35 mins by […] relative to control; format: protein assay
[18] = target: Histone deacetylase 3 (Homo sapiens) (UniProt O15379); assay: Inhibition of HDAC3 in human HeLa-S3 cell lysates assessed as remaining activity at […] preincubated for 15 mins followed by HDAC-Glo substrate addition measured after 30 to 40 mins by […] relative to control
Chain of Histone deacetylase 3 (Homo sapiens) (O15379 whole entry): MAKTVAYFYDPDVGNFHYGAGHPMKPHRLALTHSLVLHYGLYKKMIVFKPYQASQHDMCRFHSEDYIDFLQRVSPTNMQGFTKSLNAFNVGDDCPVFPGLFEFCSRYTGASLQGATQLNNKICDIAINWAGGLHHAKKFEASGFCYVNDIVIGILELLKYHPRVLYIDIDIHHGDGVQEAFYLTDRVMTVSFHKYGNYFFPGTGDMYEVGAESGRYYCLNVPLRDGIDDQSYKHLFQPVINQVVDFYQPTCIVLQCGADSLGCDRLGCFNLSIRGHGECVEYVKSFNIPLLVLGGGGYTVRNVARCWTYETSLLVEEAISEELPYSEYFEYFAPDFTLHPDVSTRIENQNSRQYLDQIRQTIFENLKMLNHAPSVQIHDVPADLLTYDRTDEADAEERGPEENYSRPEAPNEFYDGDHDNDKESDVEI

Chain of Histone deacetylase 1 (Homo sapiens) (Q13547 whole entry): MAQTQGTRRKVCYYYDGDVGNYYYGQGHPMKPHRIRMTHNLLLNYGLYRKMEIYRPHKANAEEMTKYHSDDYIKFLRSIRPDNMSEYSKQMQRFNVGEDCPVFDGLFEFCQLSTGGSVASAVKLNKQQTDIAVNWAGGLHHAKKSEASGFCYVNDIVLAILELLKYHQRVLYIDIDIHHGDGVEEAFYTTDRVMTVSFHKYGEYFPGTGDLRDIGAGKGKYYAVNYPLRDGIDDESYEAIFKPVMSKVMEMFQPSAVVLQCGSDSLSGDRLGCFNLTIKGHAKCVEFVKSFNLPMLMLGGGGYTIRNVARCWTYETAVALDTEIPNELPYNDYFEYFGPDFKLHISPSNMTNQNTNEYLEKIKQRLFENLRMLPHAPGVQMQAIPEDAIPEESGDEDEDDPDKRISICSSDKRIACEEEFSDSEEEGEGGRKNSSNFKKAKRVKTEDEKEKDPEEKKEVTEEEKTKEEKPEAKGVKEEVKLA
Chain of Histone deacetylase 2 (Homo sapiens) (Q92769 whole entry): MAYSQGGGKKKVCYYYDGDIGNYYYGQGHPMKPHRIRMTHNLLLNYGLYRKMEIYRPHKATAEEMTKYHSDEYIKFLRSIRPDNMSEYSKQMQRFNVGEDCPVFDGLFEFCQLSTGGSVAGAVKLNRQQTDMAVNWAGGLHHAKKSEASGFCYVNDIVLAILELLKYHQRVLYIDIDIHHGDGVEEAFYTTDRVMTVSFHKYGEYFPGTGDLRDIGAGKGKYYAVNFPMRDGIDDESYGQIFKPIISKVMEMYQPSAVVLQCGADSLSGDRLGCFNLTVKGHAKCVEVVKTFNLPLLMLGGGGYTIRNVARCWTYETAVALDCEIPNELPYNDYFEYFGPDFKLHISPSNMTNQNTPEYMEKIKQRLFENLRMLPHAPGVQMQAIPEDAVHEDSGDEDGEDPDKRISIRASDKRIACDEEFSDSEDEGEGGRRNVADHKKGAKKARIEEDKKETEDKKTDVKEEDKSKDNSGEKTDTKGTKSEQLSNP

SMILES	viability at 1 µM (Jurkat [1]) [%]	viability at 16 µM (U-937 [2]) [%]	viability at 10 µM (Jurkat [3]) [%]	viability at 64 µM (U-937 [4]) [%]	viability at 8 µM (U-937 [5]) [%]	viability at 4 µM (U-937 [6]) [%]	viability at 32 µM (U-937 [7]) [%]	viability at 2 µM (U-937 [8]) [%]	EC50 (U-937 [9]) [µM]	Activity [10] [%]	Activity [11] [%]	Activity [12] [%]	Activity [13] [%]	Activity [14] [%]	Activity [15] [%]	IC50 (Histone deacetylase) [µM]	Activity [16] [%]	Activity [17] [%]	Activity [18] [%]
CCCCC(CCCC(=O)Nc1ccccc1)CCC(=O)NO (centres undefined)	98	80	62	24	87	100	54	100	34	–	–	–	–	–	–	–	–	–	–
CC(CCCC(=O)Nc1ccccc1)CCC(=O)NO (centres undefined)	–	–	–	–	–	–	–	–	–	17	79	60	26	75	38	3.3	90	91	78
